Data taken from ChEMBL document CHEMBL3112482, “Nonclassical antifolates, part 5. Benzodiazepine analogs as a new class of DHFR inhibitors: synthesis, antitumor testing and molecular modeling study” (Eur J Med Chem, 2014).

Assays:
Type in all cases: functional
[1] = tested on: MDA-MB-435; experiment: Growth inhibition of human MDA-MB-435 cells at 10 uM after 48 hrs; settings: MDA-MB-435, 48 h, read-out: GI
In short: (§1)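 Single-dose primary screen in the NCI 60 human tumour cell line panel, run at the NCI facility. The panel covers nine subpanels: leukaemia, non-small cell lung, colon, CNS, melanoma, ovarian, renal, prostate and breast. Read-out was percent growth of treated cells, shown as a mean graph and reported as percent growth inhibition.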

[2] = tested on: Malme-3M; experiment: Growth inhibition of human MALME-3M cells at 10 uM after 48 hrs; settings: read-out: GI; in short: as §1
[3] = tested on: SNB-75; experiment: Growth inhibition of human SNB75 cells at 10 uM after 48 hrs; settings: SNB-75, 48 h, read-out: GI
In short: (§2)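 NCI 60-cell-line disease-oriented human tumor panel, single-dose primary screen at 10 µM. Data given as mean-graph percent growth of treated cells, reported as percent growth inhibition (GI %).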

[4] = tested on: SNB-19; experiment: Growth inhibition of human SNB19 cells at 10 uM after 48 hrs; settings: SNB-19, 48 h, read-out: GI; in short: as §2
[5] = Growth inhibition of human SF539 cells at 10 uM after 48 hrs; settings: SF-539, 48 h, read-out: GI; in short: as §2
[6] = tested on: SF-268; experiment: Growth inhibition of human SF268 cells at 10 uM after 48 hrs; settings: SF-268, 48 h, read-out: GI; in short: as §2
[7] = tested on: HT-29; experiment: Growth inhibition of human HT-29 cells at 10 uM after 48 hrs; settings: HT-29, 48 h, read-out: GI; in short: as §1
[8] = tested on: COLO 205; experiment: Growth inhibition of human COLO205 cells at 10 uM after 48 hrs; settings: COLO 205, 48 h, read-out: GI; in short: as §1
[9] = tested on: NCI-H322M; experiment: Growth inhibition of human NCI-H322M cells at 10 uM after 48 hrs; settings: read-out: GI; in short: as §1
[10] = tested on: NCI-H23; experiment: Growth inhibition of human NCI-H23 cells at 10 uM after 48 hrs; settings: NCI-H23, 48 h, read-out: GI; in short: as §1
[11] = Growth inhibition of human HOP92 cells at 10 uM after 48 hrs; settings: HOP-92, 48 h, read-out: GI; in short: as §1
[12] = tested on: NCI-H226; experiment: Growth inhibition of human NCI-H226 cells at 10 uM after 48 hrs; settings: NCI-H226, 48 h, read-out: GI; in short: as §1
[13] = Growth inhibition of human EKVX cells at 10 uM after 48 hrs; settings: read-out: GI; in short: as §1
[14] = tested on: A549; experiment: Growth inhibition of human A549 cells at 10 uM after 48 hrs; settings: A549, 48 h, read-out: GI; in short: as §1
[15] = tested on: SR; experiment: Growth inhibition of human SR cells at 10 uM after 48 hrs; settings: read-out: GI; in short: as §2
[16] = tested on: K562; experiment: Growth inhibition of human K562 cells at 10 uM after 48 hrs; settings: K562, 48 h, read-out: GI; in short: as §1
[17] = tested on: MOLT-4; experiment: Growth inhibition of human MOLT4 cells at 10 uM after 48 hrs; settings: MOLT-4, 48 h, read-out: GI; in short: as §1
[18] = tested on: CCRF-CEM; experiment: Growth inhibition of human CCRF-CEM cells at 10 uM after 48 hrs; settings: read-out: GI; in short: as §1
[19] = Cytotoxicity against human breast cancer cells at 10 uM after 48 hrs; settings: Cancer cell lines; in short: as §1
[20] = Cytotoxicity against human renal cancer cells at 10 uM after 48 hrs; settings: Cancer cell lines
[21] = Cytotoxicity against human melanoma cells at 10 uM after 48 hrs; settings: Melanoma cell; in short: as §1
[22] = Cytotoxicity against human CNS cancer cells at 10 uM after 48 hrs; settings: Cancer cell lines
[23] = tested on: T47D; experiment: Growth inhibition of human T47D cells at 10 uM after 48 hrs; settings: read-out: GI; in short: as §2
[24] = tested on: BT-549; experiment: Growth inhibition of human BT549 cells at 10 uM after 48 hrs; settings: BT-549, 48 h, read-out: GI; in short: as §1
[25] = Growth inhibition of human Hs 578T cells at 10 uM after 48 hrs; settings: read-out: GI; in short: as §1
[26] = tested on: MCF7; experiment: Growth inhibition of human MCF7 cells at 10 uM after 48 hrs; settings: MCF7, 48 h, read-out: GI; in short: as §1
[27] = tested on: MDA-MB-231; experiment: Growth inhibition of human MDA-MB-231 cells at 10 uM after 48 hrs; settings: MDA-MB-231, 48 h, read-out: GI; in short: as §1
[28] = tested on: DU-145; experiment: Growth inhibition of human DU145 cells at 10 uM after 48 hrs; settings: DU-145, 48 h, read-out: GI; in short: as §1
[29] = tested on: PC-3; experiment: Growth inhibition of human PC3 cells at 10 uM after 48 hrs; settings: PC-3, 48 h, read-out: GI; in short: as §1
[30] = tested on: TK-10; experiment: Growth inhibition of human TK10 cells at 10 uM after 48 hrs; settings: TK-10, 48 h, read-out: GI; in short: as §2
[31] = Growth inhibition of human UO31 cells at 10 uM after 48 hrs; settings: UO-31, 48 h, read-out: GI; in short: as §2
[32] = tested on: SN12C; experiment: Growth inhibition of human SN12C cells at 10 uM after 48 hrs; settings: read-out: GI; in short: as §2
[33] = tested on: CAKI-1; experiment: Growth inhibition of human CAKI-1 cells at 10 uM after 48 hrs; settings: CAKI-1, 48 h, read-out: GI; in short: as §1
[34] = Growth inhibition of human RXF393 cells at 10 uM after 48 hrs; settings: RXF 393, 48 h, read-out: GI; in short: as §1
[35] = tested on: ACHN; experiment: Growth inhibition of human ACHN cells at 10 uM after 48 hrs; settings: read-out: GI; in short: as §1
[36] = tested on: 786-0; experiment: Growth inhibition of human 786-0 cells at 10 uM after 48 hrs; settings: 786-0, 48 h, read-out: GI; in short: as §1
[37] = tested on: SK-OV-3; experiment: Growth inhibition of human SKOV3 cells at 10 uM after 48 hrs; settings: SK-OV-3, 48 h, read-out: GI; in short: as §2
[38] = Growth inhibition of human NCI-ADR-RES cells at 10 uM after 48 hrs; settings: read-out: GI; in short: as §1
[39] = tested on: OVCAR-8; experiment: Growth inhibition of human OVCAR8 cells at 10 uM after 48 hrs; settings: OVCAR-8, 48 h, read-out: GI; in short: as §1
[40] = Growth inhibition of human OVCAR5 cells at 10 uM after 48 hrs; settings: OVCAR-5, 48 h, read-out: GI; in short: as §1
[41] = tested on: OVCAR-3; experiment: Growth inhibition of human OVCAR3 cells at 10 uM after 48 hrs; settings: OVCAR-3, 48 h, read-out: GI; in short: as §1
[42] = Growth inhibition of human OVCAR4 cells at 10 uM after 48 hrs; settings: OVCAR-4, 48 h, read-out: GI; in short: as §1
[43] = tested on: SK-MEL-5; experiment: Growth inhibition of human SK-MEL-5 cells at 10 uM after 48 hrs; settings: SK-MEL-5, 48 h, read-out: GI; in short: as §2
[44] = tested on: SK-MEL-28; experiment: Growth inhibition of human SK-MEL-28 cells at 10 uM after 48 hrs; settings: SK-MEL-28, 48 h, read-out: GI; in short: as §2
[45] = read-out: LC50 (the source's name)

Clc1ccc(/C=C2\CCCC3=C(c4ccc(Cl)cc4)Nc4ccccc4N=C32)cc1
inhibition of growth at 10 µM [1]: 88.2% | inhibition of growth at 10 µM [2]: < 30% | inhibition of growth at 10 µM [3]: < 30% | inhibition of growth at 10 µM [4]: < 30% | inhibition of growth at 10 µM [5]: < 30% | inhibition of growth at 10 µM [6]: < 30% | inhibition of growth at 10 µM [7]: 84.1% | inhibition of growth at 10 µM [8]: 31.9% | inhibition of growth at 10 µM [9]: < 30% | inhibition of growth at 10 µM [10]: < 30% | inhibition of growth at 10 µM [11]: 39.4% | inhibition of growth at 10 µM [12]: < 30% | inhibition of growth at 10 µM [13]: < 30% | inhibition of growth at 10 µM [14]: < 30% | inhibition of growth at 10 µM [15]: 78.5% | inhibition of growth at 10 µM [16]: 52.8% | inhibition of growth at 10 µM [17]: 34.2% | inhibition of growth at 10 µM [18]: < 30% | GI50 [19]: 4.6 µM | LC50 (concentration killing 50% of cells) [19]: 88.1 µM | TGI [19]: 58.2 µM | CC50 [20]: 64 µM | GI50 [20]: 3.3 µM | TGI [20]: 29.1 µM | GI50 [21]: 9.5 µM | TGI [21]: 24.3 µM | CC50 [21, 45]: 64.2 µM | GI50 [22]: 4.9 µM | TGI [22]: 52.4 µM | CC50 [22, 45]: 84.3 µM | inhibition of growth at 10 µM [23]: < 30% | inhibition of growth at 10 µM [24]: < 30% | inhibition of growth at 10 µM [25]: < 30% | inhibition of growth at 10 µM [26]: 64.2% | inhibition of growth at 10 µM [27]: < 30% | inhibition of growth at 10 µM [28]: < 30% | inhibition of growth at 10 µM [29]: < 30% | inhibition of growth at 10 µM [30]: < 30% | inhibition of growth at 10 µM [31]: < 30% | inhibition of growth at 10 µM [32]: < 30% | inhibition of growth at 10 µM [33]: < 30% | inhibition of growth at 10 µM [34]: 34.7% | inhibition of growth at 10 µM [35]: < 30% | inhibition of growth at 10 µM [36]: < 30% | inhibition of growth at 10 µM [37]: < 30% | inhibition of growth at 10 µM [38]: < 30% | inhibition of growth at 10 µM [39]: 34.3% | inhibition of growth at 10 µM [40]: < 30% | inhibition of growth at 10 µM [41]: 33% | inhibition of growth at 10 µM [42]: < 30% | inhibition of growth at 10 µM [43]: < 30% | inhibition of growth at 10 µM [44]: < 30%
